Each block holds one molecule with its values, some of them ahead of it.
Assays:
Tyr705 of Stat3 [1] = biological target: T1, Tyr705 of Stat3 (Homo sapiens, UniProt P40763); settings: MDA-MB-468; cited from earlier work
Tyr705 of Stat3 [2] = biological target: T1, Tyr705 of Stat3; assay: Inhibition of constitutive Stat3 Tyr705 phosphorylation in MDA-MB-468 cells; assay type: cell-based
In short: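 MDA-MB-468 cells (4 × 10^5/well) were grown overnight in DMEM with 10% FCS. Prodrug was given from a 10 mM DMSO stock prepared fresh, for 2 h, or over a time course. After ice-cold PBS washes, cells were lysed (Hepes pH 7.4, Triton X-100, NaF, vanadate, protease inhibitors). 12 µg protein went on 8% SDS-PAGE/PVDF with 5% BSA block. Blots were probed for pStat3 Y705 by ECL, stripped at 50°C, and reprobed for total Stat3.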

Stat3 [3] = biological target: T2, Stat3 (Homo sapiens, UniProt P40763); assay: IL-6-stimulated Stat3 phosphorylation in A375 melanoma cells; assay type: cell-based; settings: A375, 1.5 hour exposure then IL-6
In short: (§1)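 Hey, MeWo and A375 cells were seeded at 3 × 10^5 cells/well in RPMI1640 and cultured overnight, with a media change. Cells then received increasing test compound concentrations for 2 h. IL-6 at 10 ng/mL was present for the last 30 min. Lysates were blotted for pStat3 Y705 and total Stat3 as in the constitutive assay.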

Tyr694 of Stat5 = assay: Stat5 Tyr694 phosphorylation in MDA-MB-468 cells; assay type: cell-based
cyclin D1 [4] = assay: Expression of downstream gene cyclin D1 in MDA-MB-468 cells; assay type: cell-based; settings: MDA-MB-468, 5 µM
Stat3 [5] = biological target: T2, Stat3; assay: Constitutive Stat3 phosphorylation in SKOV3ip ovarian cancer cells; assay type: cell-based
In short: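 SKOV3-ip cells were seeded at 3 × 10^5 cells/well in McCoy's 5A medium and handled as for MDA-MB-468. Prodrug was added from a 10 mM DMSO stock made just before use, for 2 h. Cells were lysed in Hepes pH 7.4/Triton X-100 buffer with phosphatase and protease inhibitors. 12 µg protein was run on 8% SDS-PAGE, blotted for pStat3 Y705 by ECL, then stripped and reprobed for total Stat3.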

survivin [6] = assay: Expression of survivin in MDA-MB-468 cells; assay type: cell-based; settings: MDA-MB-468 breast line, data not shown
Ser473 of Akt [7] = assay: Akt Ser473 phosphorylation in MDA-MB-468 cells; assay type: cell-based
Tyr701 of Stat1 = biological target: T3, Tyr701 of Stat1 (Homo sapiens, UniProt P42224); assay: IFNγ-stimulated Stat1 Tyr701 phosphorylation in MDA-MB-468 cells; assay type: cell-based; settings: MDA-MB-468, 1.5 h then 30 min IFNγ
T3 sequence (P42224 1-750): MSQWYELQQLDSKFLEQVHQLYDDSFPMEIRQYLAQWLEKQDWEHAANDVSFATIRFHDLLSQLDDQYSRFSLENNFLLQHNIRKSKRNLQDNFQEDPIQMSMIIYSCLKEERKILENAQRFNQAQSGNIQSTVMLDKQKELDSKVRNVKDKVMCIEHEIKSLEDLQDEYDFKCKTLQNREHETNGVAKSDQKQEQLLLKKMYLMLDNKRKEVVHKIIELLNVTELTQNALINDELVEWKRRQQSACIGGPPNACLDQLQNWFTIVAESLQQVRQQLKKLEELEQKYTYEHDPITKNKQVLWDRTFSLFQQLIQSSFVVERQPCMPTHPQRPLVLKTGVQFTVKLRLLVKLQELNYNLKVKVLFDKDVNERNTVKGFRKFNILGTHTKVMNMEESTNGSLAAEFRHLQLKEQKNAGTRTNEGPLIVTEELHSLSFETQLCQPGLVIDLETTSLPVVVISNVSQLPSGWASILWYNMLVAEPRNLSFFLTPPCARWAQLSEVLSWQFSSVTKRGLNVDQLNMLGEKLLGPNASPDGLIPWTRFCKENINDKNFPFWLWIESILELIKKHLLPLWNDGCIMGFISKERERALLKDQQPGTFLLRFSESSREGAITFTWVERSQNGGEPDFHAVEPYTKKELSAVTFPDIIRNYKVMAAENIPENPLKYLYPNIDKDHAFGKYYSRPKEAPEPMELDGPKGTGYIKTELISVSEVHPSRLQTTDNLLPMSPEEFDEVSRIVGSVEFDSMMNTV
In short: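 MDA-MB-468 cells were prepared as for the Stat3 assay (plated overnight in DMEM/10% FCS) and exposed to increasing test compound concentrations for 1.5 h. Interferon γ was then added at 25 ng/mL for 30 min. Lysates were run on PAGE, blotted to PVDF, and probed for pTyr701 Stat1 and total Stat1 with chemiluminescent detection.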

Ser473 of Akt [8] = assay: Akt Ser473 phosphorylation in HCC-827 NSCLC cells; assay type: cell-based
pTyr705 Stat3 = pTyr705 Stat3 (Homo sapiens, UniProt P40763); assay type: cell-based; settings: MDA-MB-468, 5 µM, 2 h
In short: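 MDA-MB-468 cells on slides were given DMSO or 5 µM test compound for 2 h. Cells were fixed in 4% paraformaldehyde, permeabilized with 0.5% Triton X-100 and blocked with 3% BSA. Staining used anti-pTyr705 Stat3 and an Alexa Fluor 594 secondary. Confocal imaging used identical microscope settings throughout.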

Stat3 [9] = biological target: T2, Stat3; assay: Stat3 phosphorylation in HCC-827 non-small-cell lung cancer cells; assay type: cell-based; settings: HCC-827, 5 µM
Stat3 [10] = biological target: T2, Stat3; assay: IL-6-stimulated Stat3 phosphorylation in MeWo melanoma cells; assay type: cell-based; settings: 1.5 hour exposure then IL-6
In short: as §1

survivin [11] = assay: Expression of survivin in HCC-827 cells; assay type: cell-based; settings: HCC-827 lung line, 5 µM
p38 MAPK = p38 MAPK phosphorylation in HCC-827 NSCLC cells; assay type: cell-based
MDA-MB-468 cells = assay: Cytotoxicity to MDA-MB-468 cells, MTT assay; assay type: cell-based; settings: MDA-MB-468, treated daily for three days
In short: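 MDA-MB-468 cells in DMEM with 10% FBS were plated at 1500 cells/well in triplicate, and the medium was changed the next day. Prodrug was dissolved fresh in ethanol to a 10 mM stock, diluted, and added. Further doses went into the same medium at 24 and 48 h, with final ethanol below 1%. Viability was read by MTT.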

cyclin D1 [12] = assay: Expression of cyclin D1 in HCC-827 cells; assay type: cell-based; settings: HCC-827, 5 µM
Stat3 [13] = biological target: T2, Stat3; assay: EGF-stimulated Stat3 phosphorylation in MDA-MB-468 cells; assay type: cell-based; settings: MDA-MB-468, 5 µM, 1.5 h then EGF 30 min
Bcl-xL = assay: Expression of downstream gene Bcl-xL in MDA-MB-468 cells; assay type: cell-based; settings: MDA-MB-468, 5 µM
Stat3 [14] = biological target: T2, Stat3; assay: IL-6-stimulated Stat3 phosphorylation in HEY ovarian cancer cells; assay type: cell-based; settings: 1.5 hour exposure then IL-6
In short: as §1

H528 = assay: Growth inhibition of H528 NSCLC cells; assay type: cell-based; settings: H528, 5–10 µM, data not shown
[15] = system: Tyr861 of the focal adhesion kinase (FAK); assay: Constitutive FAK Tyr861 phosphorylation in MDA-MB-468 cells; assay type: cell-based
In short: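 Constitutive signal, no stimulus: MDA-MB-468 cells were plated overnight in DMEM/10% FCS and given test compound from a 10 mM DMSO stock for 2 h. Cells were lysed in Hepes pH 7.4 detergent buffer with phosphatase and protease inhibitors. Protein was separated by SDS-PAGE, blotted to PVDF, blocked with 5% BSA, and probed for pTyr861 FAK and total FAK.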

[16] = MDA-MB-468, 5 µM, 1.5 h then EGF 30 min
[17] = MDA-MB-468, 25 µM, two hour treatment
[18] = MDA-MB-468, 2 h treatment, western blot
[19] = MDA-MB-468, single dose of 5 µM

T2 sequence (P40763 whole entry): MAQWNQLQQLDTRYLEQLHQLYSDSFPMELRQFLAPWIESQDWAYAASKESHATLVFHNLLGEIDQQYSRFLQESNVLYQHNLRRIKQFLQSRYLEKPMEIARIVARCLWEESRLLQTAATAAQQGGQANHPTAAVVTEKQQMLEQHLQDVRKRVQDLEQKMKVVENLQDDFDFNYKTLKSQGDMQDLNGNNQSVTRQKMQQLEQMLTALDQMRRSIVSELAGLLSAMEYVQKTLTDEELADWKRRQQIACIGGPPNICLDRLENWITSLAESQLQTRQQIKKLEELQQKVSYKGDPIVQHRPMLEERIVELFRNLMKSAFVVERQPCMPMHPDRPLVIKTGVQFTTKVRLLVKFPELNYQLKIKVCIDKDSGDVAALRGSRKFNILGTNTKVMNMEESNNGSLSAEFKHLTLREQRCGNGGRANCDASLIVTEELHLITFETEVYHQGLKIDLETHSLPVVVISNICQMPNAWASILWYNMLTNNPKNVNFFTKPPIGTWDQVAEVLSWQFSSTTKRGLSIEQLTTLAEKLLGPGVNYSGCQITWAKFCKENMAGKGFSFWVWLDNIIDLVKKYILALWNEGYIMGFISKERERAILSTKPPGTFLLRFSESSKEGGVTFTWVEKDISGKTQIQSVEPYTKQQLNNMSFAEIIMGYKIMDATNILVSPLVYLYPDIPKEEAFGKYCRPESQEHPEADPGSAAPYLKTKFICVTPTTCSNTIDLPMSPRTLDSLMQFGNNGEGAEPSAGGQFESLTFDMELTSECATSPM
T1 sequence (P40763 whole entry): as above
Sequence of pTyr705 Stat3 (P40763 whole entry): as above

SMILES: CC(C)(C)C(=O)OCOP(=O)(OCOC(=O)C(C)(C)C)C(F)(F)c1ccc(/C=C/C(=O)N[C@H]2CCc3cccc4c3N(C2=O)[C@H](C(=O)N[C@@H](CCC(N)=O)C(=O)NCc2ccccc2)C4)cc1 [compound 3]
concentration that completely inhibited constitutive phosphorylation of Stat3 Tyr705 (Tyr705 of Stat3 [1]): 10 µM
effect on level of pStat3 (Tyr705 of Stat3 [2]; MDA-MB-468, 2 h, increasing concentrations): reduced the level of pStat3 in a dose-dependent manner

IL-6-induced pStat3 formation (Stat3 [3]): inhibited pStat3 formation
concentration at which constitutively activated Stat3 was completely inhibited (Stat3 [5]): 1 µM
concentration of complete inhibition of Stat1 phosphorylation (Tyr701 of Stat1): 5 µM
pStat3 nuclear localization (pTyr705 Stat3): abrogated nuclear localization
duration of pStat3 inhibition (Stat3 [9]): at least 4 h
pStat3 level at 24 h (Stat3 [9]; 24 h): had not returned to pretreatment levels
IL-6-induced pStat3 formation (Stat3 [10]): inhibited pStat3 formation
increase in Stat3 phosphorylation induced by EGF (Stat3 [13]): completely inhibited
IL-6-induced pStat3 formation (Stat3 [14]): inhibited pStat3 formation
concentration at which pStat3 was completely inhibited (Tyr705 of Stat3 [2]; [18]): 0.5 µM
concentration with noticeable inhibition of pStat3 (Tyr705 of Stat3 [2]; [18]): 0.1 µM
time at which pStat3 formation was completely inhibited (Tyr705 of Stat3 [2]; [19]): 30 min
time for which complete inhibition of pStat3 was sustained (Tyr705 of Stat3 [2]; [19]): 4 h
SMILES: C/C(=C\C(=O)N[C@H]1CCc2cccc3c2N(C1=O)[C@H](C(=O)N[C@H](C)CCC(N)=O)C3)c1ccc(C(F)(F)P(=O)(OCOC(=O)C(C)(C)C)OCOC(=O)C(C)(C)C)cc1 [compound 34, βMF2Pm(POM2)Cinn-Haic-Apa]
Stat5 phosphorylation (Tyr694 of Stat5; [16]): not inhibited
Stat5 phosphorylation at high concentration (Tyr694 of Stat5; [17]): inhibited phosphorylation
expression of cyclin D1 (cyclin D1 [4]): No inhibition
expression of survivin (survivin [6]): reduced
Akt Ser473 phosphorylation (Ser473 of Akt [7]; [16]): do not inhibit Akt phosphorylation
Akt phosphorylation at high concentration (Ser473 of Akt [7]; [17]): inhibited phosphorylation
phosphorylation of Ser473 of Akt (Ser473 of Akt [8]): no effect
expression of survivin (survivin [11]): reduced
phosphorylation of p38 MAPK (p38 MAPK): no effect
survival curves with daily dosing compared with single dose (MDA-MB-468 cells): little change in the survival curves
expression of cyclin D1 (cyclin D1 [12]): not inhibited
expression of Bcl-xL (Bcl-xL): No inhibition
inhibition (H528): < 20%
FAK phosphorylation at high concentration [15, 17]: inhibited phosphorylation
FAK Tyr861 phosphorylation ([15]; MDA-MB-468, 2 h treatment): no reduction of Tyr861 phosphorylation

From PMC3319156 (Journal of Medicinal Chemistry, 2011)
